Source: PubChem BioAssay
Calls of active or inactive are those of the source.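 The calls were made as follows, unless noted: active = calcium signal rise above buffer-control mean plus 5 SD in both duplicates, and also a hit in the primary screen; inactive = the rest.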

Biological target: Short transient receptor potential channel 4 (Mus musculus) (UniProt Q9QUQ5)
Assay: calcium flux activators in TRPC4/5HT1a cells, counter-screen for TRPC4 activator project, cell-based, second counter screen, HEK293 TRPC4/5HT1a, Fluo-4 (AID 434977);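 as to activation: plate controls were assay buffer for no effect and maximal serotonin response for full effect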
Settings: Fluo-4 calcium flux, at 10 µM; hits give high values
With `Cc1cccn2c(CNCCc3ccccn3)c(C(=O)N3CCOCC3)nc12` the activation was 57.2% (active).
For `COc1ccc(/C=N/NC(=O)C2COc3ccccc3O2)cc1OC` (stereo not drawn), the activation was 52.1% (active).
For `CN(C)CCNC(=O)c1c(NC(=O)c2ccccc2)sc2c1CCCC2`, the outcome was “inactive”.
In the case of `Cc1ccccc1N1CC(O)(c2ccccc2)[N+]2=C1SCC2` (stereo not drawn), the outcome was “inactive”.
With `CC(C)Cc1ccc(CN2CCCC(NC(=O)CCn3cnnn3)C2)cc1` (stereo not drawn) the activation was 27.9% (active).
With `CN1CCN(Cc2nc3c(c(=O)[nH]c(=O)n3C)n2Cc2c(F)cccc2Cl)CC1` the activation was 17.9% (active).
In the case of `O=C(CC1C(=O)NCCN1Cc1cccc(Oc2ccccc2)c1)NCCc1ccccn1` (stereo not drawn), the activation was 42.3% (active).
For `CN(C)CCCN(C(=O)c1ccc(Cl)s1)c1nc2cc3c(cc2s1)OCO3`, the outcome was “inactive”.
In the case of `Cc1cc(CSC(=N)N)c(CSC(=N)N)cc1C`, the activation was 46% (active).
In the case of `COC(=O)c1ccc(N2CCN(C)CC2)c(NC(=O)c2ccc(Br)o2)c1`, the activation was 13.3% (active).
For `CCc1cc(OCCN(C)C)ccc1Cl`, the activation was 19.9% (active).
With `C=CCn1c(/N=C/c2ccc(N(C)C)cc2)nc2ccccc21` the activation was 44.6% (active).
For `CCC1CCCCN1S(=O)(=O)c1ccc(C(=O)N(CCCN(C)C)c2nc3cc4c(cc3s2)OCO4)cc1` (stereo not drawn), the activation was 23.1% (active).
For `CCn1c(CN2CCN(Cc3ccc(C)cc3)C(CCO)C2)nc2ccccc21` (stereo not drawn), the activation was 32.4% (active).
With `O=C(NCc1ccccc1)C1=C[C@@H](C2CCCCC2)C[C@@H](OCc2ccc(CO)cc2)O1` the activation was 112% (active).
With `CCN1CCCC1CNS(=O)(=O)c1c(C)cc(C)cc1C` (stereo not drawn) the activation was 20.3% (active).
For `CSc1ccc(C(=O)NCC(c2ccco2)N(C)C)cc1[N+](=O)[O-]` (stereo not drawn), the activation was 45.6% (active).
With `Cc1ccc2nc(N(CCCN(C)C)C(=O)c3ccc(S(=O)(=O)N4CCc5ccccc5C4)cc3)sc2c1` the activation was 7.33% (active).
For `COc1ccccc1/C=C/CN1CCCC(CCC(=O)NCc2ccc(F)c(F)c2)C1` (stereo not drawn), the activation was 35.2% (active).
For `CC[C@@H](C)[C@H](CNC)NC[C@@H](Cc1cccc2ccccc12)NCCc1cccc(C(F)(F)F)c1`, the activation was 111% (active).
For `CC(C)C1CC(CCNCc2ccc(N(C)C)cc2)(c2ccccc2)CCO1` (stereo not drawn), the activation was 31.2% (active).
With `Clc1cc(Cl)cc(C2=NC(Cc3ccccc3)CO2)c1` (stereo not drawn) the activation was 30.6% (active).
For `O=C(NCCc1cnc[nH]1)c1ccc(-c2ccccc2)cc1`, the activation was 17.5% (active).
With `COCC1CCN(Cc2cn(-c3ccccc3F)nc2-c2cc(C)sc2C)CC1` the outcome was “inactive”.
With `Cc1cc(C)cc(NC(=S)N2CCN(c3ncc(C(F)(F)F)cc3Cl)CC2)c1` the activation was 49.6% (active).
For `CC(C)C1CC(CCNCc2ccc3c(c2)OCO3)(c2ccccc2)CCO1` (stereo not drawn), the activation was 5.88% (active).
In the case of `Cc1ccc(CNC(=O)C2CCCN(Cc3cnn(-c4ccccc4)c3-n3cccc3)C2)cc1` (stereo not drawn), the outcome was “inactive”.
With `CN1CCN(c2ccc(NC(=O)COc3cccc4ccccc34)cc2)CC1` the outcome was “inactive”.
In the case of `COc1ccc(CSCCN)cc1Cl`, the activation was 27.1% (active).
With `Cc1csc2c(N3CCN(C(=O)Nc4ccccc4)CC3)ncnc12` the activation was 48.3% (active).
In the case of `CCOC(=O)C1(Cc2ccccc2)CCN(Cc2cn[nH]c2-c2ccccc2)CC1`, the outcome was “inactive”.
In the case of `CCOc1ccccc1C1CC(c2ccc(Cl)cc2)Nc2nc(N)nn21` (stereo not drawn), the activation was 6.24% (active).
With `O=C(c1sc2ccccc2c1Cl)N(Cc1ccccc1)C1CCS(=O)(=O)C1` (stereo not drawn) the outcome was “inactive”.
In the case of `Cc1ccc(C)c(-n2cc(CNCCCn3cccn3)c(-c3ccccc3)n2)c1`, the activation was 29.9% (active).
For `NC(=O)C1CCCN(CCc2ccccc2)C1` (stereo not drawn), the activation was 74.3% (active).
For `CCn1c(=O)c(C(=O)NNC(=O)c2ccccc2F)c(O)c2ccccc21`, the activation was 111% (active).
For `O=C(NCc1ccccc1)C1=C[C@H](c2ccccc2)C[C@H](OCc2ccc(CO)cc2)O1`, the activation was 178% (active).
With `O=C(CC1C(=O)NCCN1Cc1ccccc1C(F)(F)F)NCCc1ccccn1` (stereo not drawn) the activation was 26.7% (active).
In the case of `CCn1c(N2CCN(S(=O)(=O)CC)CC2)nc2ccccc21`, the activation was 19.2% (active).

Tested on: not listed separately
Assay: serotonin-gated TRPC4 signal block – cell-based, second counter screen, HEK293 TRPC4/5HT1a, Fluo-4, counter-screen for TRPC4 inhibitor project, confirmation (AID 434978;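 active = primary screen active whose calcium signal fell more than 3 SD beyond the full-serotonin control mean in both duplicate plates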;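 also: serotonin given first at submaximal then at maximal dose after compound preincubation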)
Settings: Fluo-4 calcium flux, at 10 µM, serotonin added to trigger calcium flux; hits give high values
In short: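 benchmarks = ECmax serotonin wells | material = HEK293 line stably carrying TRPC4 plus 5HT1a receptor | incubation = compound 110 s, submaximal serotonin 110 s, ECmax serotonin read 110 s | technique = kinetic Fluo-4 fluorescence readout of calcium flux | probe or stimulus = serotonin, a submaximal addition followed by a maximal (ECmax) addition | repeats = duplicate plates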
With `Cc1cccn2c(CNCCc3ccccn3)c(C(=O)N3CCOCC3)nc12` the outcome was “inactive”.
In the case of `COc1ccc(/C=N/NC(=O)C2COc3ccccc3O2)cc1OC` (stereo not drawn), the outcome was “inactive”.
For `CN(C)CCNC(=O)c1c(NC(=O)c2ccccc2)sc2c1CCCC2`, the outcome was “inactive”.
With `Cc1ccccc1N1CC(O)(c2ccccc2)[N+]2=C1SCC2` (stereo not drawn) the outcome was “inactive”.
With `CC(C)Cc1ccc(CN2CCCC(NC(=O)CCn3cnnn3)C2)cc1` (stereo not drawn) the outcome was “inactive”.
With `CN1CCN(Cc2nc3c(c(=O)[nH]c(=O)n3C)n2Cc2c(F)cccc2Cl)CC1` the outcome was “inactive”.
In the case of `O=C(CC1C(=O)NCCN1Cc1cccc(Oc2ccccc2)c1)NCCc1ccccn1` (stereo not drawn), the outcome was “inactive”.
With `CN(C)CCCN(C(=O)c1ccc(Cl)s1)c1nc2cc3c(cc2s1)OCO3` the outcome was “inactive”.
For `Cc1cc(CSC(=N)N)c(CSC(=N)N)cc1C`, the outcome was “inactive”.
For `COC(=O)c1ccc(N2CCN(C)CC2)c(NC(=O)c2ccc(Br)o2)c1`, the outcome was “inactive”.
For `CCc1cc(OCCN(C)C)ccc1Cl`, the outcome was “inactive”.
In the case of `C=CCn1c(/N=C/c2ccc(N(C)C)cc2)nc2ccccc21`, the outcome was “inactive”.
In the case of `CCC1CCCCN1S(=O)(=O)c1ccc(C(=O)N(CCCN(C)C)c2nc3cc4c(cc3s2)OCO4)cc1` (stereo not drawn), the outcome was “inactive”.
With `CCn1c(CN2CCN(Cc3ccc(C)cc3)C(CCO)C2)nc2ccccc21` (stereo not drawn) the outcome was “inactive”.
For `O=C(NCc1ccccc1)C1=C[C@@H](C2CCCCC2)C[C@@H](OCc2ccc(CO)cc2)O1`, the outcome was “inactive”.
For `CCN1CCCC1CNS(=O)(=O)c1c(C)cc(C)cc1C` (stereo not drawn), the outcome was “inactive”.
In the case of `CSc1ccc(C(=O)NCC(c2ccco2)N(C)C)cc1[N+](=O)[O-]` (stereo not drawn), the outcome was “inactive”.
With `Cc1ccc2nc(N(CCCN(C)C)C(=O)c3ccc(S(=O)(=O)N4CCc5ccccc5C4)cc3)sc2c1` the outcome was “inactive”.
For `COc1ccccc1/C=C/CN1CCCC(CCC(=O)NCc2ccc(F)c(F)c2)C1` (stereo not drawn), the outcome was “inactive”.
With `CC[C@@H](C)[C@H](CNC)NC[C@@H](Cc1cccc2ccccc12)NCCc1cccc(C(F)(F)F)c1` the outcome was “inactive”.
In the case of `CC(C)C1CC(CCNCc2ccc(N(C)C)cc2)(c2ccccc2)CCO1` (stereo not drawn), the outcome was “inactive”.
In the case of `Clc1cc(Cl)cc(C2=NC(Cc3ccccc3)CO2)c1` (stereo not drawn), the outcome was “inactive”.
In the case of `O=C(NCCc1cnc[nH]1)c1ccc(-c2ccccc2)cc1`, the outcome was “inactive”.
For `COCC1CCN(Cc2cn(-c3ccccc3F)nc2-c2cc(C)sc2C)CC1`, the outcome was “inactive”.
For `Cc1cc(C)cc(NC(=S)N2CCN(c3ncc(C(F)(F)F)cc3Cl)CC2)c1`, the outcome was “inactive”.
With `CC(C)C1CC(CCNCc2ccc3c(c2)OCO3)(c2ccccc2)CCO1` (stereo not drawn) the outcome was “inactive”.
For `Cc1ccc(CNC(=O)C2CCCN(Cc3cnn(-c4ccccc4)c3-n3cccc3)C2)cc1` (stereo not drawn), the outcome was “inactive”.
For `CN1CCN(c2ccc(NC(=O)COc3cccc4ccccc34)cc2)CC1`, the outcome was “inactive”.
For `COc1ccc(CSCCN)cc1Cl`, the outcome was “inactive”.
In the case of `Cc1csc2c(N3CCN(C(=O)Nc4ccccc4)CC3)ncnc12`, the outcome was “inactive”.
With `CCOC(=O)C1(Cc2ccccc2)CCN(Cc2cn[nH]c2-c2ccccc2)CC1` the outcome was “inactive”.
In the case of `CCOc1ccccc1C1CC(c2ccc(Cl)cc2)Nc2nc(N)nn21` (stereo not drawn), the outcome was “inactive”.
For `O=C(c1sc2ccccc2c1Cl)N(Cc1ccccc1)C1CCS(=O)(=O)C1` (stereo not drawn), the outcome was “inactive”.
For `Cc1ccc(C)c(-n2cc(CNCCCn3cccn3)c(-c3ccccc3)n2)c1`, the outcome was “inactive”.
In the case of `NC(=O)C1CCCN(CCc2ccccc2)C1` (stereo not drawn), the outcome was “inactive”.
With `CCn1c(=O)c(C(=O)NNC(=O)c2ccccc2F)c(O)c2ccccc21` the outcome was “inactive”.
With `O=C(NCc1ccccc1)C1=C[C@H](c2ccccc2)C[C@H](OCc2ccc(CO)cc2)O1` the outcome was “inactive”.
For `O=C(CC1C(=O)NCCN1Cc1ccccc1C(F)(F)F)NCCc1ccccn1` (stereo not drawn), the outcome was “inactive”.
For `CCn1c(N2CCN(S(=O)(=O)CC)CC2)nc2ccccc21`, the outcome was “inactive”.
